For test [1], the system named is Rattus norvegicus. In words: Anti cancer activity of compound was measured by weight of uterus in gram per 100 g body weight of rat in 200 mg/kg diet after MNU intravenous injection. In kind it is functional. An outline of the steps:
(§1)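 Female rats housed five per cage on 4% Teklad rodent diet; single intravenous MNU via jugular vein at 50 days of age. Retinoid mixed into diet (Patterson–Kelly liquid–solid blender; stability checked by HPLC) and fed continuously from 53 days of age; n = 20 per group; diet-only MNU control group. Weighed weekly; body weight and liver, uterus, ovary weights (g per 100 g body weight) taken at study end.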

In test [2] the test system is Rattus norvegicus. In words: Anti cancer activity of compound was measured by weight of ovaries in gram per 100 g body weight of rat in 200 mg/kg diet after MNU intravenous injection. The class given is functional, Female gonad. An outline of the steps: as §1
Test [3] relates to Rattus norvegicus. In words: Anti cancer activity of compound was measured by weight of uterus in gram per 100 g body weight of rat in 100 mg/kg diet after MNU intravenous injection. In kind it is functional. The method in brief:
as §1

Test [4] concerns Rattus norvegicus. In words: Anti cancer activity of compound was measured by weight of liver in gram per 100 g body weight of rat in 100 mg/kg diet after MNU intravenous injection. The class given is functional. The method in brief:
as §1

The test system of test [5] is Rattus norvegicus. Briefly: Anti cancer activity of compound was measured by weight of ovaries in gram per 100 g body weight of rat in 100 mg/kg diet after MNU intravenous injection. The class given is functional, Female gonad. An outline of the steps: as §1
The test system of test [6] is Rattus norvegicus. In words: Anti cancer activity of compound was measured by final body weight(g) of rat in 100 mg/kg diet after MNU intravenous injection. The class given is functional. An outline of the steps: as §1
In test [7] the test system is Rattus norvegicus. Briefly: Anti cancer activity of compound was measured by final body weight(g) of rat in 200 mg/kg diet after MNU intravenous injection. In kind it is functional. An outline of the steps: as §1
For test [8], the system named is Rattus norvegicus. Briefly: Anti cancer activity of compound was measured by weight of liver in gram per 100 g body weight of rat in 200 mg/kg diet after MNU intravenous injection. In kind it is functional. An outline of the steps: as §1

With `CC(=C\C=C\C(C)=C\C(=O)O)/C=C1\CCCc2ccccc21`, the Organ weight turned out to be 0.21 g in test [1]; 0.052 g in test [2]; 0.16 g in test [3]; 2.96 g in test [4]; 0.046 g in test [5]; 3.11 g in test [8]. Further, the Body weight in test [6] is 271 g; in test [7] it was 272 g.

The record behind these values is ChEMBL document CHEMBL1145062, “Conformationally defined retinoic acid analogues. 5. Large-scale synthesis and mammary cancer chemopreventive activity for (2E,4E,6Z,8E)-8-(3',4'-dihydro-1'(2'H)-naphthalen-1'-ylidene)-3,7-dimethyl-2,4,6-octatrienoic acid (9cUAB30)” (2003).
